Source: publication PMC4592802 (Journal of immunology (Baltimore, Md. : 1950), 2015)

Columns and labels:
CD4 on 3.L2 T cells = experiment: Adhesion frequency assay for direct CD4 binding; design: species or system mouse; settings: MCC:I-E^k at >4,000 molecules/μm^2; contact 5s; n≥3 cell pairs, 50 contacts each
Outline: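 3.L2 T cells, negatively selected from 6–8-week mouse spleens, were brought by micropipette into repeated 5-s contacts with human RBCs. The RBCs were biotinylated, streptavidin-linked and coated with noncognate MCC:I-E^k at >4,000 molecules/μm². Site densities came from PE-antibody flow cytometry against standard beads. Adhesion was scored from RBC membrane deflection on retraction, with frequency taken from 50 contacts per cell pair.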

[1] = test system: 3.L2 TCR on CD8^+ 3.L2 T cells; experiment: BFP force-clamp bond lifetime assay, CD8+ 3.L2 T cells; format: binding, mouse; settings: for Bond type under force / Bond lifetime versus force: force-clamp, 5-40 pN, CD8+ 3.L2 T cells; for Bond type under force: >300 lifetime events per ligand; for Force at maximum ratio of bond lifetime of Hb to that of the peptide: ratio bond lifetime Hb/peptide vs force (Fig. 6B)
Outline: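 Biomembrane force probe force-clamp used beads carrying streptavidin-maleimide and subsaturating biotinylated pMHC-II. Each bond was loaded to a preset force and held constant until it dissociated. pMHC density was adjusted to keep adhesion frequency <20%, for […] single bonds. >300 lifetimes per ligand were taken over 5-40pN, in 5-7 bins. The Hb/peptide lifetime ratio was calculated from the force versus lifetime data.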

3.L2 TCR T-cell response = settings: relative activity of well-characterized ligands; ref [6], [36]; cited from earlier work
[2] = target: CD4 (mouse (endogenous in 3.L2 transgenic mouse T cells)) (UniProt P06332); experiment: micropipette adhesion frequency assay
Sequence of UniProt P06332 (P06332 27-457): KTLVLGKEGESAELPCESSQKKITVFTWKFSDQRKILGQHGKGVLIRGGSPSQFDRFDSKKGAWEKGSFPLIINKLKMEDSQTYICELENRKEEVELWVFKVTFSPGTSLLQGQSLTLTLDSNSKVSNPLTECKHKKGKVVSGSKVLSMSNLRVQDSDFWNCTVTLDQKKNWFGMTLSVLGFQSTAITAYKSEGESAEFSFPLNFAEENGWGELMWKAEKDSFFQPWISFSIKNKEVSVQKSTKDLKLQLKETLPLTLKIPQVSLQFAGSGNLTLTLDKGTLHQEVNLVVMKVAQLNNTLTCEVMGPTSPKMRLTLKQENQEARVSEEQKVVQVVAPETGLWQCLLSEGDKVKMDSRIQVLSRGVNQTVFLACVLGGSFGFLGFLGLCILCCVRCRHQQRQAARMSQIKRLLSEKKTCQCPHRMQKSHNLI

[3] = test system: 3.L2 TCR on CD4^+ 3.L2 T cells; experiment: Micropipette adhesion frequency assay, CD4+ 3.L2 T cells; format: binding, mouse; settings: T cells treated with anti-CD4 GK1.5, 20 μg/ml
Outline: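 T cells were incubated 30min at 4°C with 20μg/ml anti-CD4 GK1.5, then tested with the same antibody present. Micropipette contacts were made with pMHC-coated RBCs, and adhesion frequency counted from 50 contacts per cell pair over a range of contact times. A least-squares fit to the probabilistic kinetic equation, using measured TCR and pMHC densities, gave AcKa and koff. On-rate = AcKa × koff.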

3.L2 TCR on T cells = experiment: Thermal fluctuation assay; format: binding, mouse; settings: T cells treated with anti-CD4 GK1.5; zero force
Outline: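 Cells were pretreated 30min at 4°C with 20μg/ml anti-CD4 GK1.5, and the antibody was kept in the chamber during measurement. A biomembrane force probe bead bearing subsaturating biotinylated pMHC-II contacted the T cell. Bond lifetime ran from reduction to resumption of bead thermal fluctuations. koff was taken from the negative slope of ln(events with lifetime > t_b) versus t_b.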

3.L2 TCR = settings: 3D SPR; ref [6]; cited from earlier work

Substance	Bond type under force [1]	Classification of Ligand (3.L2 TCR T-cell response)	Bond lifetime versus force [1]	Force at maximum ratio of bond lifetime of Hb to that of the peptide [1]	further results
ANERADLIAYLKQATK [MCC]					Adhesion frequency Pa, noncognate pMHC-II, very high site density (CD4 on 3.L2 T cells): < 5%
GKKVITAFTEGLK [T72]	catch-slip bonds	Weak agonist			
moth cytochrome c (MCC) peptide 88-103 bound to I-E^k (peptide-MHC)					adhesion frequency [2]: < 5%
GKKVITAFNEGLK [Hb]	catch-slip bonds	Agonist			Effective 2D on-rate, Ackon, with CD4 blocking ([3]; calculated as AcKa × koff): 3.16 ± 0.42 × 10^−4 μm^4s^−1; 2D off-rate, koff (adhesion frequency assay)**, with CD4 blocking ([3]; zero force): 1.89 ± 0.31 s⁻¹; 2D off-rate, koff (thermal fluctuation assay)*, with CD4 blocking (3.L2 TCR on T cells): 1.41 ± 0.17 s⁻¹
GKKVITAFIEGLK [I72]	slip-only bonds	Antagonist	decreases monotonically with increasing force	10-15 pN	
GKKVITAFAEGLK [A72]	slip-only bonds	Weak antagonist	decreases monotonically with increasing force	10-15 pN	Detectability by SPR (earlier work) (3.L2 TCR): not previously detectable using SPR
